Hits are enriched below; roughly 4.3% of the tested compounds scored in any of these assays.
AHR act: human AHR activation. P35869. AID 2796. hit rate 2.5% among 320,000. AHR-responsive luciferase reporter cells, luminescence. activation, % at 5 µM; in the data active = activation above about 47%;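 also: 0% = vehicle wells and 100% = reference agonist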
Target sequence (P35869 whole entry, looked up): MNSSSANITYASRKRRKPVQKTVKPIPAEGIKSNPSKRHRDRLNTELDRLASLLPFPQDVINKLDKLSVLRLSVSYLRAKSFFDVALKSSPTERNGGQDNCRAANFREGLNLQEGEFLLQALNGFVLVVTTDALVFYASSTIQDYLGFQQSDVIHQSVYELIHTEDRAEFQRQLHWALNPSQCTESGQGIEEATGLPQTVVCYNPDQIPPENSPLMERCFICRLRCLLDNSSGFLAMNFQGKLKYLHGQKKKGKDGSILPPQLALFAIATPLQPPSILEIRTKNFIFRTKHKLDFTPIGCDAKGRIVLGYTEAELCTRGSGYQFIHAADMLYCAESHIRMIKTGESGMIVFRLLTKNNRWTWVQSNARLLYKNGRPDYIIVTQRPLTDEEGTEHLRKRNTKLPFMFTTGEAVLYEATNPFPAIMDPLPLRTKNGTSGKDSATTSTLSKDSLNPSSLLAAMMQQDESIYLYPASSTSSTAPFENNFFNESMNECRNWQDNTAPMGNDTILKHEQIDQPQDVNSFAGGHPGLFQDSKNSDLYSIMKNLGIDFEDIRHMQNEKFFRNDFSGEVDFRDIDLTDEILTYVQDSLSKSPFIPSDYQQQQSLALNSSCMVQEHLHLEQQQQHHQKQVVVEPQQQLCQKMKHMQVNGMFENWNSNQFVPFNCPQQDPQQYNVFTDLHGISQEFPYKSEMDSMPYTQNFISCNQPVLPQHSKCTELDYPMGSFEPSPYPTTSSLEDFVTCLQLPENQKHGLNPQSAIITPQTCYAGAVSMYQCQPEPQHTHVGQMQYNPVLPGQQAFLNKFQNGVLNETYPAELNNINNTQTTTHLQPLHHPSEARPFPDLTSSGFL
Yeast superoxide: lowers age-related superoxide in aged yeast cells; S. cerevisiae aged cells, superoxide DHE fluorescence; stronger effect = lower value; hit rate 0.18% among 330,000; superoxide response (% of plate mean), % at 10 µM;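 active = superoxide response under a set limit, about three screen SD below normal, cut at about 65% in these data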;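 also: yeast aged for seven days with compound at 30 °C before DHE staining; 100% = average MFI of all compound-treated wells on the plate with controls excluded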
SR-BI DiI inh: inhibitors of mouse SR-BI mediated HDL lipid uptake | Q61009 | ldlA[mSR-BI] CHO cells, DiI-HDL uptake fluorescence, 3 h | inhibition, % at 12.5 µM | hit rate 0.96% among 320,000;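 active = mean replicate inhibition of at least 70% and a set share of replicates each scoring 70 or more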;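 also: 0% = median of neutral control wells and 100% = median of positive control wells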
SMARCA2 act: SMARCA2 function activation, primary screen; MG213 cells, MMTV-luciferase reporter, dexamethasone, overnight; activation, % at 9.1 µM; hit rate 1% among 370,000; AID 652017; in the data active = activation above about 7.8%;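 also: 0% = vehicle wells and 100% = reference activator wells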
SR-BI uptake up: SR-BI HDL lipid transfer activation; CHO ldlA[mSR-BI] cells, DiI-HDL uptake fluorescence, 3 h; 100 = double the neutral-control signal; activation, % at 12.5 µM; hit rate 0.096% among 320,000; AID 504775;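 active = mean replicate activation of at least 60% and every replicate at or above 60%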;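 also: 0% = median plate neutral-control signal and 100% = twice that signal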
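Material: SR-BI-overexpressing, LDLR-lacking CHO cells; schedule: compound exposure 3 h, 37 °C; reagent: DiI-labelled HDL at 10 µg/mL final; technique: bottom-read fluorescence, 550/595 nm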
Lipid droplet: modulators of hepatic lipid droplet formation | AML12 mouse hepatocytes, oleate lipid droplets, BODIPY imaging | inhibition, % at 6.5 µM | hit rate 0.4% among 240,000 | AID 1656;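 active = lipid droplet intensity inhibited by at least 50%, with more than 500 cells counted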
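Test system: AML12 hepatocytes (mouse); reagent: oleate loading, 100 µM; dosing: one dose, 6.5 µM compound; incubation: overnight exposure; signal: fluorescence imaging, 20x objective, two fields per well; read-out basis: % inhibition of corrected integrated BODIPY droplet signal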
SMARCA2 conf: confirmation of SMARCA2 (BRM) function activators | activation, % at 9.1 µM | hit rate 30% among 3,500 | shares compounds with SMARCA2 act | AID 652260 | MG213 cells, MMTV-luciferase with dexamethasone, luminescence, overnight; MG213 cells expressing E1A, Rb sequestered; DMSO wells 0%, reference activator 100%;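 active = activation above its plate's cutoff, the mean activation of tested wells plus 3 SD, cut at about 7.9% in these data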
VP16 Luc act: GAL4-VP16 reporter activation counter-screen; shares compounds with SMARCA2 act; hit rate 41% among 3,500; AID 686939; activation, % at 9.1 µM; HEK293 GAL4-VP16 pG5luc reporter, luciferase luminescence; scaled: DMSO wells 0%, SAHA wells 100%;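 active = activation above the solvent-only control well mean plus 3 SD, averaged across control plates, cut at about 5.2% in these data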
Starred values were filed as active, the others as inactive; · = no result given.

SMILES	AHR act	Yeast superoxide	SR-BI DiI inh	SMARCA2 act	SR-BI uptake up	Lipid droplet	SMARCA2 conf	VP16 Luc act
CC(C)=CCC[C@@]1(C(=O)O)[C@@H]2C/C=C(\C)CC/C=C(\C)CC[C@H]1[C@]1(CC2)CO1	·	·	·	-1	·	·	·	·
CN(C(=O)c1ccc2c(c1)SC1=NS(=O)(=O)CCN12)C(c1ccccc1)c1ccccc1	-1	106	-22	10*	22	-6	14*	3
CN(Cc1cn(CC2CCCCC2)nn1)S(=O)(=O)c1ccccc1Br	·	·	·	-3	·	·	·	·
COC(=O)[C@H](C(C)C)N(CCc1cn(CC2CCCCC2)nn1)S(=O)(=O)c1ccccc1Br	·	·	·	-5	·	·	·	·
O=C(CC(=O)c1cccs1)c1ccncc1	·	·	0	10*	0	·	2	4
COc1ccc(COC(=O)c2nc3nc(C)cc(C)n3n2)cc1F	2	111	-6	8.2*	6	·	-2	0
OCC1OC(n2ccc3c(NO)ncnc32)C(O)C1O (stereo unspecified)	·	·	-13	-9	13	·	·	·
CN(C(=O)c1cccc(NC(=O)Cc2ccc(NC(=O)C3CCN(C(=O)CCc4ccccc4)CC3)cc2)c1)C1CCCC1	·	·	·	-1	·	·	·	·
O=C(Nc1cccc2nsnc12)c1ccc2c(c1)OCCO2	20	93	10	8.8*	-10	·	5	9.7*
COc1ccccc1/C=C/c1nc2ccccc2c(=O)o1	7	131	-33	10*	33	·	5	12*
O=S1(=O)c2c(cccc2N2CCSCC2)Oc2ccccc2CN1Cc1cn(Cc2cccc(C(F)(F)F)c2)nn1	·	·	·	-5	·	·	·	·
Cc1ccnc(NC(=O)c2ccccc2[N+](=O)[O-])c1	15	105	-3	1	3	·	·	·
CCN(CC)c1ccc(NC(=O)c2cccc(C)c2OC)c(C)c1	-1	91	24	8.2*	-24	-2	14*	4
COc1ccc(CC(NC(C)=O)C(=O)NC2CCN(c3nc(C)cc(C)c3C#N)CC2)cc1OC (stereo unspecified)	2	99	16	15*	-16	-25	3	0
CN(C)c1ccc(/C=C/C(=O)c2ccc3c(c2)OCO3)cc1	2	91	0	8.0*	0	·	1	3
COc1nc(C)ccc1-c1noc(-c2ccccn2)n1	-7	87	-4	·	4	0	·	·
COc1cc(/C=N/Nc2ccc(Cl)c(C(=O)O)c2)ccc1OC(=O)c1cccs1	6	110	-11	4	11	16	·	·
CCC[C@H](/C=C/C(=O)OC(C)(C)C)Sc1ccc(OC)cc1	·	·	·	5	·	·	·	·
CCOC(=O)N1CCN(C(=O)C[C@H]2C(=O)N(CCCOC)C3=CCCC[C@@]32C(=O)OCC)CC1	·	·	·	0	·	·	·	·
COc1ccc2nc3cc(Cl)ccc3c(Nc3cc(CN4CCCC4)c(O)c(CN4CCCC4)c3)c2n1	4	104	·	68*	·	-29	256*	3
c1ccc2c(c1)COc1c3ncccc3nn1-2	·	·	·	13*	·	·	8.2*	8.4*
Cc1cccc(N=Nc2cnc(N)s2)c1	31	100	16	8.1*	-16	-3	4	4
Cc1cccc(-c2cccc3c4c([nH]c23)[C@@H]2C[C@H](N(C)C(=O)Nc3ccccc3)[C@H]([C@H](C)O)CN2CC4)c1	·	·	·	5	·	·	·	·
COc1ccc(N/N=C(\C#N)C(=N)N2CCCCC2)cc1	14	105	20	3	-20	-17	·	·
C/C(=N\NC(=O)c1ccccc1OCc1ccc(F)cc1)c1ccccn1	11	74	56	17*	-56	·	-15	7.6*
SMILES	AHR act	Yeast superoxide	SR-BI DiI inh	SMARCA2 act	SR-BI uptake up	Lipid droplet	SMARCA2 conf	VP16 Luc act
COc1ccc(CC(NC(C)=O)C(=O)NC2CCN(c3nc(C)cc(C)c3C#N)CC2)cc1 (stereo unspecified)	5	98	31	1	-31	4	·	·
Cc1ccnc(NC(=O)c2cccc3ccccc23)c1	17	96	12	11*	-12	-40	3	2
Cc1nc(N2CCCCC2C)c2nnn(Cc3ccccc3)c2n1 (stereo unspecified)	·	·	·	1	·	·	·	·
CC(=O)Nc1ccc(C(=O)OCCC(C)C)cc1	2	108	-1	8.9*	1	-5	2	3
O=C(Nc1cccc([N+](=O)[O-])c1)c1ccc([N+](=O)[O-])o1	·	·	·	15*	·	·	19*	2
Cc1ccc(N/N=C(\C#N)C(=N)N2CCCCCC2)cc1	26	104	12	8.3*	-12	-6	12*	14*
Cc1ccc(-c2cccc(NC(=O)C3C4C=CC(C4)C3C(=O)O)c2)o1 (stereo unspecified)	1	101	-11	9.4*	11	-26	1	0
Cn1cc([N+](=O)[O-])c(C(=O)Nc2ccc(-c3nc4ccccc4[nH]3)cc2)n1	4	107	32	9.8*	-32	1	11*	7.6*
O=S(=O)(c1ccc(C(F)(F)F)cc1)N1CCCc2nc(-c3ccc(Br)cc3)ccc21	·	·	·	15*	·	·	-3	5
CC(C)[C@@H](C)/C=C/[C@@H](C)[C@H]1CC[C@@H]2[C@]1(C)CCC1[C@]23C=C[C@]2(C[C@@H](O)CC[C@]12C)N(c1ccc(F)cn1)O3 (stereo partly specified)	·	·	·	4	·	·	·	·
COc1ccccc1OCCSc1nnnn1-c1ccc(C)cc1	26	94	-10	9.0*	10	·	0	3
O=C(Oc1c(CN2CCOCC2)cc(Cl)c2cccnc12)c1cccs1	11	103	47	33*	-47	9	16*	1
Cc1ccc(C(NC(=O)CN2C(=O)NC3(CCCC3)C2=O)c2ccccc2)cc1 (stereo unspecified)	-1	99	-8	-3	8	·	·	·
Cc1c(C(=O)N2CCCC2)c(S(=O)(=O)Nc2ccccc2)c(C)n1C	0	81	-1	14*	1	-2	-1	3
CN(CCOC(=O)c1cc2ccccc2o1)C1CN(Cc2cn(Cc3cccc(F)c3)nn2)S(=O)(=O)C1 (stereo unspecified)	·	·	·	1	·	·	·	·
N#CCC[C@H]1CC[C@]2(CCCN(C(=O)c3ccccc3)C2)O1	·	·	·	-2	·	·	·	·
COc1cc(/C=N/n2cnnc2)ccc1OCc1ccc(C)cc1	7	94	·	1	·	-4	·	·
Cc1ccc(OCC(O)CN2CCOCC2)c(C)c1 (stereo unspecified)	3	103	12	8.3*	-12	6	-2	1
Nc1cc2ccccc2cc1NS(=O)(=O)N1CCCCC1	·	·	·	-2	·	·	·	·

From PubChem BioAssay
